Tests used:
HT-29 = assay: Antiproliferative activity against human HT-29 cells after 48 hrs by MTT assay; format: functional, cell-based; settings: HT-29, 48 h
Summary of the method: (§1)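 Cells in DMEM/10% FBS pre-incubated 24 h at 37 °C, then compound-treated 48 h (10 mM DMSO stock diluted in medium). MTT (10 µL of 5 mg/mL) added for 4 h; formazan dissolved in DMSO, absorbance read at 570 nm. IC50 = 50% inhibitory concentration, mean of three individual experiments.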

A549 = assay: Antiproliferative activity against human A549 cells after 48 hrs by MTT assay; format: functional, cell-based; settings: A549, 48 h; summary of the method: as §1
HeLa = assay: Antiproliferative activity against human HeLa cells after 48 hrs by MTT assay; format: functional, cell-based; summary of the method: as §1
HepG2 = assay: Antiproliferative activity against human HepG2 cells after 48 hrs by MTT assay; format: functional, cell-based; settings: HepG2, 48 h; summary of the method: as §1
MCF7 = assay: Antiproliferative activity against human MCF7 cells after 48 hrs by MTT assay; format: functional, cell-based; settings: MCF7, 48 h; summary of the method: as §1
DU-145 = assay: Antiproliferative activity against human DU145 cells after 48 hrs by MTT assay; format: functional, cell-based; settings: DU-145, 48 h; summary of the method: as §1
NIH3T3 = assay: Antiproliferative activity against mouse NIH/3T3 cells after 48 hrs by MTT assay; format: cell-based; settings: NIH3T3, 48 h; summary of the method: as §1

| SMILES | IC50 (HT-29) | IC50 (A549) | IC50 (HeLa) | IC50 (HepG2) | IC50 (MCF7) | IC50 (DU-145) | IC50 (NIH3T3) |
| --- | --- | --- | --- | --- | --- | --- | --- |
| COc1cc([C@@H]2c3cc4c(cc3C(NC(=O)c3cn(Cc5ccc(Cl)cc5)nn3)[C@H]3COC(=O)[C@H]23)OCO4)cc(OC)c1OC (single isomer, unassigned) | 23.7 µM | 8.06 µM | 3.57 µM | 3.54 µM | 5.3 µM | 2.37 µM | 81.3 µM |
| COc1ccc(Cn2cc(C(=O)NC3c4cc5c(cc4[C@@H](c4cc(OC)c(OC)c(OC)c4)[C@H]4C(=O)OC[C@H]34)OCO5)nn2)cc1 (single isomer, unassigned) | 17.5 µM | 5.82 µM | 3.46 µM | 1.96 µM | 3.32 µM | 1.76 µM | 67 µM |
| COc1cc([C@@H]2c3cc4c(cc3C(NC(=O)c3cn(-c5ccccc5)nn3)[C@H]3COC(=O)[C@H]23)OCO4)cc(OC)c1OC (single isomer, unassigned) | 5.37 µM | 1.82 µM | 2.47 µM | 1.94 µM | 1.45 µM | 1.31 µM | 53.9 µM |
| COc1cc([C@@H]2c3cc4c(cc3C(NC(=O)c3cn(Cc5ccccc5)nn3)[C@H]3COC(=O)[C@H]23)OCO4)cc(OC)c1OC (single isomer, unassigned) | 19.1 µM | 13.3 µM | 18.8 µM | 13.1 µM | 13.7 µM | 17.1 µM | 67 µM |
| COc1cc([C@@H]2c3cc4c(cc3C(NC(=O)c3cn(Cc5cccc(Oc6ccccc6)c5)nn3)[C@H]3COC(=O)[C@H]23)OCO4)cc(OC)c1OC (single isomer, unassigned) | 40.5 µM | 8.65 µM | 22.7 µM | 6.6 µM | 4.4 µM | 5.68 µM | 88.4 µM |
| COc1cc(OC)cc(-n2cc(C(=O)NC3c4cc5c(cc4[C@@H](c4cc(OC)c(OC)c(OC)c4)[C@H]4C(=O)OC[C@H]34)OCO5)nn2)c1 (single isomer, unassigned) | 19.6 µM | 17.7 µM | 17 µM | 13.8 µM | 8.66 µM | 11.7 µM | 77 µM |
| COc1cc(Cn2cc(C(=O)NC3c4cc5c(cc4[C@@H](c4cc(OC)c(OC)c(OC)c4)[C@H]4C(=O)OC[C@H]34)OCO5)nn2)cc(OC)c1OC (single isomer, unassigned) | 8.54 µM | 14.7 µM | 10.2 µM | 0.957 µM | 7.34 µM | 8.54 µM | 62 µM |
| COc1cccc(Cn2cc(C(=O)NC3c4cc5c(cc4[C@@H](c4cc(OC)c(OC)c(OC)c4)[C@H]4C(=O)OC[C@H]34)OCO5)nn2)c1 (single isomer, unassigned) | 31.3 µM | 21.3 µM | 22.6 µM | 9.88 µM | 7.71 µM | 12.4 µM | 74.1 µM |
| COc1cc([C@@H]2c3cc4c(cc3C(NC(=O)c3cn(Cc5ccc(F)cc5)nn3)[C@H]3COC(=O)[C@H]23)OCO4)cc(OC)c1OC (single isomer, unassigned) | 78.3 µM | 75.7 µM | 29 µM | 34.1 µM | 19.1 µM | 22.8 µM | 91.1 µM |
| COc1cc([C@@H]2c3cc4c(cc3C(NC(=O)c3cn(-c5ccc(F)cc5)nn3)[C@H]3COC(=O)[C@H]23)OCO4)cc(OC)c1OC (single isomer, unassigned) | 13.8 µM | 14.1 µM | 78.6 µM | 10.9 µM | 6.7 µM | 9.44 µM | 98.1 µM |
| COc1cc([C@@H]2c3cc4c(cc3C(NC(=O)c3cn(Cc5ccc6c(c5)OCO6)nn3)[C@H]3COC(=O)[C@H]23)OCO4)cc(OC)c1OC (single isomer, unassigned) | 36.4 µM | 34.5 µM | 32.9 µM | 26.6 µM | 34.5 µM | 27.7 µM | 69.5 µM |
| COc1cc(Cn2cc(C(=O)NC3c4cc5c(cc4[C@@H](c4cc(OC)c(OC)c(OC)c4)[C@H]4C(=O)OC[C@H]34)OCO5)nn2)cc(OC)c1 (single isomer, unassigned) | 27.4 µM | 32.4 µM | 25.8 µM | 14.2 µM | 13.9 µM | 14.6 µM | 81.3 µM |
| COc1ccc(Cn2cc(C(=O)NC3c4cc5c(cc4[C@@H](c4cc(OC)c(OC)c(OC)c4)[C@H]4C(=O)OC[C@H]34)OCO5)nn2)cc1OC (single isomer, unassigned) | 13.5 µM | 19.6 µM | 12.4 µM | 12.7 µM | 12.2 µM | 13.5 µM | 83.8 µM |
| COc1cc([C@@H]2c3cc4c(cc3C(NC(=O)c3cn(-c5ccc6c(c5)OCO6)nn3)[C@H]3COC(=O)[C@H]23)OCO4)cc(OC)c1OC (single isomer, unassigned) | 17.9 µM | 0.974 µM | 47.7 µM | 9.94 µM | 7.61 µM | 8.92 µM | 67.2 µM |
| COc1cc([C@@H]2c3cc4c(cc3C(NC(=O)c3cn(-c5cc(OC)c(OC)c(OC)c5)nn3)[C@H]3COC(=O)[C@H]23)OCO4)cc(OC)c1OC (single isomer, unassigned) | 8.54 µM | 14.7 µM | 10.2 µM | 0.957 µM | 7.34 µM | 8.54 µM | 79.6 µM |
| COc1cc([C@@H]2c3cc4c(cc3C(NC(=O)c3cn(Cc5ccc(C(F)(F)F)cc5)nn3)[C@H]3COC(=O)[C@H]23)OCO4)cc(OC)c1OC (single isomer, unassigned) | 66.4 µM | 27.8 µM | 26.6 µM | 20.4 µM | 21.9 µM | 32.9 µM | 75.5 µM |
| COc1ccc(-n2cc(C(=O)NC3c4cc5c(cc4[C@@H](c4cc(OC)c(OC)c(OC)c4)[C@H]4C(=O)OC[C@H]34)OCO5)nn2)cc1OC (single isomer, unassigned) | 15.1 µM | 12.2 µM | 18.6 µM | 11.7 µM | 8.04 µM | 14.5 µM | 66.2 µM |
| COc1cc([C@@H]2c3cc4c(cc3[C@H](O)[C@H]3COC(=O)[C@H]23)OCO4)cc(OC)c1OC [PODOFILOX] | 4.78 µM | 4.6 µM | 3.45 µM | 6.63 µM | 3.06 µM | 4.15 µM | – |

Reference: ChEMBL document CHEMBL4251626, “4β-amidotriazole linked podophyllotoxin congeners: DNA topoisomerase-IIα inhibition and potential anticancer agents for prostate cancer” (Eur J Med Chem, 2018)
